# HKDC1 inhibitor = HKDC1 (human) hexokinase inhibition | Q2TB90 | recombinant HKDC1, G6PDH/diaphorase resazurin coupled fluorescence | inhibition, % at 20 µM | 0.16% of 340,000 active;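 active = inhibition above about 35% when tested at 20 µM, limit read from the data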;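 note: plate controls were DMSO wells with enzyme for no effect and DMSO wells lacking enzyme for full effect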
#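 Incubation: 90 min at room temperature in dark / Material: recombinant HKDC1 (HK5) hexokinase enzyme, produced in-house / Quantity: enzyme 5 µg/mL final / Compound: one dose of 20 µM, 1% DMSO / Reagent: glucose and ATP substrates / Buffer or medium: Tris pH 8.0 buffer with MgCl2, Tween-20, BSA, BME / Technique: resorufin fluorescence at 613 nm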
# ABHD5 PLIN5 PPI = inhibitors of human ABHD5-perilipin-5 interaction; Q00G26+Q8WTS1; Split G. princeps luciferase complementation, luminescence, 4 h; inhibition, % at 4 µM; 0.78% of 360,000 active;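 active = inhibition above the mean inhibition across every tested compound plus 3 SD, cut at about 22% in these data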;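 note: 0% = DMSO only wells and the 100% control is not disclosed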
# PfG6PD inh = PfG6PD (Plasmodium falciparum) enzyme inhibition; 0.78% of 350,000 active; inhibition, % at 20 µM; AID 504690; PfGluPho enzyme, NADPH resazurin-diaphorase fluorescence;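 active = inhibition reaching at least a set limit at 20 µM in the primary screen, cut at about 59% in these data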;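 note: 0% = DMSO wells with substrate and 100% = DMSO wells lacking glucose-6-phosphate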
# Granule exo inh = lytic granule exocytosis inhibition. TALL-104 LAMP-1 surface exposure, flow cytometry; cells stimulated with thapsigargin and PMA. inhibition, % at 10 µM. 0.66% of 360,000 active;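 active = inhibition above about 55%, limit read from the data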
# PfG6PD confirm = confirmation of Plasmodium falciparum G6PD inhibitors | shares compounds with PfG6PD inh | recombinant PfGluPho, NADPH-diaphorase-resazurin fluorescence | inhibition, % at 20 µM | 34% of 2,400 active;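 active = inhibition of at least 50% at 20 µM in any single replicate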;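 note: 0% = DMSO with substrate and 100% = DMSO lacking glucose-6-phosphate substrate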
# Diaph ctr 10uM = counter-screen for P. falciparum G6PD inhibitors: diaphorase inhibitors, oxidizers. diaphorase-coupled resazurin reduction, fluorescence, NADPH 10 uM. 39% of 820 active. inhibition, % at 20 µM. shares compounds with PfG6PD inh;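 active = average inhibition reaching 50% or more with the compound at 20 µM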;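 note: resorufin red fluorescence formed as diaphorase reduces resazurin using NADPH; 0% = DMSO with enzyme and 100% = DMSO without enzyme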
# Diaph ctr 30uM = inhibits diaphorase or oxidizes, flagging false PfG6PD hits; shares compounds with PfG6PD inh; Diaphorase/resazurin coupled assay, resorufin fluorescence, 30 uM NADPH; inhibition, % at 20 µM; 29% of 820 active;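 active = inhibition averaging 50% or more, tested at 20 µM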;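 note: 0% = DMSO with enzyme and 100% = DMSO wells lacking diaphorase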
# * hit, by the source's call; / = no result shown. An excerpt weighted towards active compounds, which were near 2.2% of everything screened.
SMILES,HKDC1 inhibitor,ABHD5 PLIN5 PPI,PfG6PD inh,Granule exo inh,PfG6PD confirm,others
Cc1ccc(-c2csc(NC(=O)c3cc([N+](=O)[O-])ccc3N3CCOCC3)n2)cc1,-6,-3,4,1,/,
Cc1nc2ccc(NC3=NCCCCC3)cc2s1,1,-8,64*,-1,38,
COc1cc(NC(=O)C/C(C)=N/NC(=O)Cc2ccccc2)c(OC)cc1Cl,-5,13,-2,3,/,
O=C1C=C(NNC(=O)c2ccccc2Br)CCC1,14,-2,-14,-7,/,
O=C(Nc1cccc(F)c1)c1ccc(-c2ccccc2Cl)o1,2,-21,79*,1,-7,
Cc1ccc(NC2=C/C(=N/S(=O)(=O)c3cccs3)c3ccccc3C2=O)cc1C,15,3,-3,1,/,
CN(C)c1ccc(C=C2C=Cc3ccccc32)cc1,6,11,11,-2,/,
Cc1c(C(=O)Nc2nc(-c3ccccn3)cs2)oc2ccccc12,-6,2,62*,-3,25,
O=C(Nc1sc2c(c1C(=O)O)CCCC2)c1ccc(F)cc1,6,4,93*,12,73*,Diaph ctr 10uM=55*;Diaph ctr 30uM=55*
Clc1ccc(Nc2ncnc3c2cnn3-c2ccccc2)cc1,0,-9,111*,5,19,
O=c1c2cn[nH]c2[nH]c(=S)n1-c1ccccc1,-2,-5,59*,1,0,
Cc1ccc(S(=O)(=O)N[C@@H](Cc2ccccc2)C(=O)N2CCC(C(=O)N[C@@H](CC(C)C)C(=O)O)CC2)cc1,-1,7,0,-7,/,
CC(C)(C)c1ccc(C(=O)Nc2sc3c(c2C(=O)O)CCC3)cc1,23,4,76*,0,59*,Diaph ctr 10uM=34;Diaph ctr 30uM=15
CCCc1nc(SCc2ccc(Cl)cc2Cl)n[nH]1,1,2,72*,-2,44,
CN1C(=O)c2ccccc2Sc2ccc(NC(=O)N3CCCC3)cc21,-11,9,-18,-2,/,
Cc1ccc(-c2cn3c(=S)[nH]nc3s2)cc1,-30,0,65*,1,38,
CCN(C[C@H]1N[C@@](CC)(C(=O)OC)[C@H]2C(=O)N(Cc3ccccc3)C(=O)[C@@H]12)C(=O)Nc1ccc(Cl)cc1,-3,-4,7,-3,/,
COc1cc(N=Cc2c(CO)cnc(C)c2O)cc(OC)c1OC,1,-3,63*,2,68*,Diaph ctr 10uM=-25;Diaph ctr 30uM=-17
CC(C)(C)NC(=O)/C(=C/c1ccco1)c1ccccc1,4,9,2,-3,/,
NC(=O)c1ccc(NC(=O)COC(=O)C2CC(=O)N(Cc3ccccc3)C2)cc1 (configuration not stated),-4,0,-3,-5,/,
O=C(Nc1ccccc1C(=O)N/N=C/c1ccc(F)cc1)c1ccccc1Br,1,-3,104*,1,84*,Diaph ctr 10uM=69*;Diaph ctr 30uM=59*
CCN1C(=O)[C@H]2[C@@H](c3ccc(C(F)(F)F)cc3)N[C@]3(CCCN(Cc4cccn4C)C3=O)[C@H]2C1=O,/,3,6,-3,/,
CC1=NN(c2nc(N)nc(/C(C#N)=C/c3ccc([N+](=O)[O-])o3)n2)C(C)(C)C1,31,-2,69*,83*,26,
CCn1c(SCC(=O)Nc2ccc(F)cc2)nnc1-c1cnccn1,-4,-5,87*,-4,36,
S=C(N/N=C/c1ccc2ncccc2c1)Nc1cccnc1,-6,-2,69*,0,9,
SMILES,HKDC1 inhibitor,ABHD5 PLIN5 PPI,PfG6PD inh,Granule exo inh,PfG6PD confirm,others
CCOc1cccnc1Sc1ccccc1,0,2,-3,-2,/,
Cc1nc(NC(=O)C2CCCC2)sc1Cc1ccc2c(c1)OCO2,3,2,12,6,/,
Cc1ccc(-n2c(N)c(C(N)=O)sc2=S)c(C)c1,-12,-11,62*,1,29,
O=C(CN(Cc1ccco1)C(=O)c1ccccc1)Nc1ccc(Cl)c(Cl)c1,4,2,62*,0,18,
Cc1ccc(Cl)cc1NC(=S)N(Cc1ccccc1)Cc1cccnc1,-1,8,-1,-1,/,
COc1cccc(OCCNc2cc(Cl)ccc2[N+](=O)[O-])c1,-4,0,63*,3,-12,
Cc1cnc(NC(=O)c2ccc3c(c2)OCCO3)s1,3,-7,16,-1,/,
Cc1cc(C)c2c(-n3cccc3)c(NC(=O)OC(C)C)sc2n1,-2,-1,62*,-5,22,
OCCN1CCN(c2ncnc3sc4c(c23)CCCC4)CC1,4,0,10,6,/,
COc1cccc(C=Nc2cc(C(C)C)c(O)cc2C)c1O,23,20,114*,-2,67*,Diaph ctr 10uM=6;Diaph ctr 30uM=-1
CSc1ccc(C2Nc3cccc4cccc(c34)N2)cc1,6,-6,64*,8,7,
CC1CCN(C2=NC(=O)/C(=C/c3ccccc3F)S2)CC1,0,9,-13,13,/,
Cc1nn(-c2ccccc2)c(C)c1C(=O)OC(C)C(=O)NC1CCCCC1 (configuration not stated),7,0,-23,9,/,
COc1cc(CNc2ccc3[nH]c(=O)[nH]c3c2)cc(Cl)c1OCC(=O)NC(C)(C)C,11,-2,83*,6,38,
CCOC(=O)CSc1nc2nc(Cl)c(Cl)nc2[nH]1,/,0,81*,-1,47,
COc1cc(Cl)c(S(=O)(=O)N2CCCC2)cc1Cl,-5,-1,-7,-2,/,
CCOC(=O)C1CCN(C(=O)CN2C(=O)CSc3ccc(S(=O)(=O)N4CCOCC4)cc32)CC1,-2,-2,2,6,/,
CCOc1ccc2c(c1)n([O-])c1c([n+]2=O)CCCC1,7,-7,99*,23,4,
CC1(C)CC(CCC(=O)NC(=S)Nc2ccccc2Cl)C(=O)O1 (configuration not stated),-2,-2,8,8,/,
CC1CCCN(S(=O)(=O)c2cc3c4c(c2)C(C)C(=O)N4CCC3)C1 (configuration not stated),-1,-3,9,0,/,
O=C(NNC(=O)c1ccccc1OCc1ccccc1)c1ccccc1O,-6,6,90*,-5,69*,Diaph ctr 10uM=56*;Diaph ctr 30uM=56*
O=C(NC1CC1)c1cc(=S)[nH]c2ccccc12,-8,-4,60*,-4,9,
O=C(Nc1n[nH]c(=S)s1)c1ccco1,-3,-2,60*,-4,37,
Nc1c(C(=O)N2CCOCC2)sc(=S)n1-c1ccccc1,-7,-1,59*,0,9,
CCOC(=O)c1c(NC(=O)CSc2nnc(Cc3ccccc3)o2)sc(C(C)=O)c1C,1,3,-3,17,/,
CCOc1ccc(-n2c(SCc3cc(=O)oc4cc(C)ccc34)nnc2-c2cccnc2)cc1,-4,5,16,-1,/,

# Screening results deposited in PubChem BioAssay by several laboratories.
